{"source": "ChEMBL document CHEMBL1221269", "about": "“Synthesis of 3,3-diindolyl oxyindoles efficiently catalysed by FeCl3 and their in vitro evaluation for anticancer activity” (Bioorg Med Chem Lett, 2010)", "format_in_all_cases": "functional, cell-based", "key": {"A549": {"tested_on": "A549", "assay": "Cytotoxicity against human A549 cells after 48 hrs by MTT assay", "conditions": "A549, 48 h", "procedure,_shortened": "(§1)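 Cells seeded at 2.0×10^4 per well in 96-well plates, exposed to a range of test concentrations for 48 h. Medium then replaced with fresh medium containing MTT at 100 µg/mL for 2–3 h. Formazan dissolved in DMSO, OD read at 540 nm with 620 nm reference. Viability taken as treated vs untreated absorbance. IC50 in µM, mean of three separate experiments. Highest concentration tested 100 µM.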"}, "SK-N-SH": {"tested_on": "SK-N-SH", "assay": "Cytotoxicity against human SK-N-SH cells after 48 hrs by MTT assay", "procedure,_shortened": "as §1"}, "HepG2": {"tested_on": "HepG2", "assay": "Cytotoxicity against human HepG2 cells after 48 hrs by MTT assay", "conditions": "HepG2, 48 h", "procedure,_shortened": "as §1"}, "DU-145": {"tested_on": "DU-145", "assay": "Cytotoxicity against human DU145 cells after 48 hrs by MTT assay", "conditions": "DU-145, 48 h", "procedure,_shortened": "as §1"}, "MCF7 [1]": {"tested_on": "MCF7", "assay": "Cytotoxicity against human MCF7 cells at up to 100 uM after 48 hrs by MTT assay", "procedure,_shortened": "as §1"}, "MCF7 [2]": {"tested_on": "MCF7", "assay": "Cytotoxicity against human MCF7 cells after 48 hrs by MTT assay", "conditions": "MCF7, 48 h", "procedure,_shortened": "as §1"}}, "note": "Activity calls are given as the source filed them. No cut-off for these calls is given here."}
{"smiles": "O=C1Nc2ccccc2C1(c1c[nH]c2ccc(Cl)cc12)c1c[nH]c2ccc(Cl)cc12", "values": [{"measurement": "IC50", "setting": "A549", "result": 8.3, "unit": "µM"}, {"measurement": "IC50", "setting": "SK-N-SH", "result": 9.4, "unit": "µM"}, {"measurement": "IC50", "setting": "HepG2", "result": 14.6, "unit": "µM"}, {"measurement": "IC50", "setting": "DU-145", "result": 8.1, "unit": "µM"}, {"measurement": "Activity", "setting": "MCF7 [1]", "result": "inactive"}]}
{"smiles": "COc1ccc2c(C3(c4c[nH]c5cc(OC)ccc45)C(=O)Nc4ccc(F)cc43)c[nH]c2c1", "values": [{"measurement": "IC50", "setting": "A549", "result": 14.4, "unit": "µM"}, {"measurement": "IC50", "setting": "SK-N-SH", "result": 4.1, "unit": "µM"}, {"measurement": "IC50", "setting": "MCF7 [2]", "result": 12, "unit": "µM"}, {"measurement": "IC50", "setting": "HepG2", "result": 16, "unit": "µM"}, {"measurement": "IC50", "setting": "DU-145", "result": 13.1, "unit": "µM"}]}
{"smiles": "O=C1Nc2ccccc2C1(c1c[nH]c2ccc(Br)cc12)c1c[nH]c2ccc(Br)cc12", "values": [{"measurement": "IC50", "setting": "A549", "result": 8, "unit": "µM"}, {"measurement": "IC50", "setting": "SK-N-SH", "result": 13.2, "unit": "µM"}, {"measurement": "IC50", "setting": "MCF7 [2]", "result": 46.8, "unit": "µM"}, {"measurement": "IC50", "setting": "HepG2", "result": 15.8, "unit": "µM"}, {"measurement": "IC50", "setting": "DU-145", "result": 3.6, "unit": "µM"}]}
{"smiles": "O=C1Nc2ccc(F)cc2C1(c1c[nH]c2ccc(Br)cc12)c1c[nH]c2ccc(Br)cc12", "values": [{"measurement": "IC50", "setting": "A549", "result": 10.3, "unit": "µM"}, {"measurement": "IC50", "setting": "SK-N-SH", "result": 2.8, "unit": "µM"}, {"measurement": "IC50", "setting": "MCF7 [2]", "result": 12.8, "unit": "µM"}, {"measurement": "IC50", "setting": "HepG2", "result": 12.8, "unit": "µM"}, {"measurement": "IC50", "setting": "DU-145", "result": 16.3, "unit": "µM"}]}
{"smiles": "O=C1Nc2ccc(F)cc2C1(c1c[nH]c2ccc(Cl)cc12)c1c[nH]c2ccc(Cl)cc12", "values": [{"measurement": "IC50", "setting": "A549", "result": 12.1, "unit": "µM"}, {"measurement": "IC50", "setting": "SK-N-SH", "result": 8.5, "unit": "µM"}, {"measurement": "IC50", "setting": "MCF7 [2]", "result": 24.8, "unit": "µM"}, {"measurement": "IC50", "setting": "HepG2", "result": 16.6, "unit": "µM"}, {"measurement": "IC50", "setting": "DU-145", "result": 19.6, "unit": "µM"}]}
{"smiles": "O=C1Nc2ccc(F)cc2C1(c1c[nH]c2ccccc12)c1c[nH]c2ccccc12", "values": [{"measurement": "IC50", "setting": "A549", "result": 12.7, "unit": "µM"}, {"measurement": "IC50", "setting": "SK-N-SH", "result": 67.3, "unit": "µM"}, {"measurement": "IC50", "setting": "MCF7 [2]", "result": 23.6, "unit": "µM"}, {"measurement": "IC50", "setting": "HepG2", "result": 6.6, "unit": "µM"}, {"measurement": "IC50", "setting": "DU-145", "result": 12.8, "unit": "µM"}]}
{"smiles": "Cn1cc(C2(c3cn(C)c4ccccc34)C(=O)Nc3ccccc32)c2ccccc21", "values": [{"measurement": "IC50", "setting": "A549", "result": 10.1, "unit": "µM"}, {"measurement": "IC50", "setting": "SK-N-SH", "result": 5.1, "unit": "µM"}, {"measurement": "IC50", "setting": "HepG2", "result": 12, "unit": "µM"}, {"measurement": "IC50", "setting": "DU-145", "result": 5.6, "unit": "µM"}, {"measurement": "Activity", "setting": "MCF7 [1]", "result": "inactive"}]}
{"smiles": "O=C1Nc2ccccc2C1(c1c[nH]c2ccccc12)c1c[nH]c2ccccc12", "values": [{"measurement": "IC50", "setting": "A549", "result": 8.6, "unit": "µM"}, {"measurement": "IC50", "setting": "SK-N-SH", "result": 11.3, "unit": "µM"}, {"measurement": "IC50", "setting": "MCF7 [2]", "result": 49.8, "unit": "µM"}, {"measurement": "IC50", "setting": "HepG2", "result": 20.4, "unit": "µM"}, {"measurement": "IC50", "setting": "DU-145", "result": 8.7, "unit": "µM"}]}
{"smiles": "COc1ccc2[nH]cc(C3(c4c[nH]c5ccc(OC)cc45)C(=O)Nc4ccccc43)c2c1", "values": [{"measurement": "IC50", "setting": "A549", "result": 11.2, "unit": "µM"}, {"measurement": "IC50", "setting": "SK-N-SH", "result": 3.9, "unit": "µM"}, {"measurement": "IC50", "setting": "MCF7 [2]", "result": 33.6, "unit": "µM"}, {"measurement": "IC50", "setting": "HepG2", "result": 30.2, "unit": "µM"}, {"measurement": "IC50", "setting": "DU-145", "result": 2.2, "unit": "µM"}]}
{"smiles": "COc1cccc2[nH]cc(C3(c4c[nH]c5cccc(OC)c45)C(=O)Nc4ccc(F)cc43)c12", "values": [{"measurement": "IC50", "setting": "A549", "result": 7.8, "unit": "µM"}, {"measurement": "IC50", "setting": "SK-N-SH", "result": 12.1, "unit": "µM"}, {"measurement": "IC50", "setting": "MCF7 [2]", "result": 7.5, "unit": "µM"}, {"measurement": "IC50", "setting": "HepG2", "result": 18, "unit": "µM"}, {"measurement": "IC50", "setting": "DU-145", "result": 9.4, "unit": "µM"}]}
{"smiles": "Cn1cc(C2(c3cn(C)c4ccccc34)C(=O)Nc3ccc(F)cc32)c2ccccc21", "values": [{"measurement": "IC50", "setting": "A549", "result": 17.5, "unit": "µM"}, {"measurement": "IC50", "setting": "SK-N-SH", "result": 6.5, "unit": "µM"}, {"measurement": "IC50", "setting": "MCF7 [2]", "result": 9.2, "unit": "µM"}, {"measurement": "IC50", "setting": "HepG2", "result": 13, "unit": "µM"}, {"measurement": "IC50", "setting": "DU-145", "result": 11, "unit": "µM"}]}
{"smiles": "COc1ccc2[nH]cc(C3(c4c[nH]c5ccc(OC)cc45)C(=O)Nc4ccc(F)cc43)c2c1", "values": [{"measurement": "IC50", "setting": "A549", "result": 10.6, "unit": "µM"}, {"measurement": "IC50", "setting": "SK-N-SH", "result": 7, "unit": "µM"}, {"measurement": "IC50", "setting": "HepG2", "result": 36.6, "unit": "µM"}, {"measurement": "IC50", "setting": "DU-145", "result": 3.6, "unit": "µM"}, {"measurement": "Activity", "setting": "MCF7 [1]", "result": "inactive"}]}
{"smiles": "COc1ccc2c(C3(c4c[nH]c5cc(OC)ccc45)C(=O)Nc4ccccc43)c[nH]c2c1", "values": [{"measurement": "IC50", "setting": "A549", "result": 7.8, "unit": "µM"}, {"measurement": "IC50", "setting": "SK-N-SH", "result": 13.6, "unit": "µM"}, {"measurement": "IC50", "setting": "MCF7 [2]", "result": 45.4, "unit": "µM"}, {"measurement": "IC50", "setting": "HepG2", "result": 12, "unit": "µM"}, {"measurement": "IC50", "setting": "DU-145", "result": 1.2, "unit": "µM"}]}
{"smiles": "COc1cccc2[nH]cc(C3(c4c[nH]c5cccc(OC)c45)C(=O)Nc4ccccc43)c12", "values": [{"measurement": "IC50", "setting": "A549", "result": 15.3, "unit": "µM"}, {"measurement": "IC50", "setting": "SK-N-SH", "result": 4.7, "unit": "µM"}, {"measurement": "IC50", "setting": "MCF7 [2]", "result": 14.1, "unit": "µM"}, {"measurement": "IC50", "setting": "HepG2", "result": 9, "unit": "µM"}, {"measurement": "IC50", "setting": "DU-145", "result": 5, "unit": "µM"}]}
{"smiles": "O=C1Nc2ccc(F)cc2C1(c1c[nH]c2ccc([N+](=O)[O-])cc12)c1c[nH]c2ccc([N+](=O)[O-])cc12", "values": [{"measurement": "IC50", "setting": "A549", "result": 7.7, "unit": "µM"}, {"measurement": "IC50", "setting": "SK-N-SH", "result": 6.8, "unit": "µM"}, {"measurement": "IC50", "setting": "HepG2", "result": 23.8, "unit": "µM"}, {"measurement": "IC50", "setting": "DU-145", "result": 7.5, "unit": "µM"}, {"measurement": "Activity", "setting": "MCF7 [1]", "result": "inactive"}]}
{"smiles": "O=C1Nc2ccccc2C1(c1c[nH]c2ccc([N+](=O)[O-])cc12)c1c[nH]c2ccc([N+](=O)[O-])cc12", "values": [{"measurement": "IC50", "setting": "A549", "result": 10.3, "unit": "µM"}, {"measurement": "IC50", "setting": "SK-N-SH", "result": 11.8, "unit": "µM"}, {"measurement": "IC50", "setting": "HepG2", "result": 23.4, "unit": "µM"}, {"measurement": "IC50", "setting": "DU-145", "result": 8, "unit": "µM"}, {"measurement": "Activity", "setting": "MCF7 [1]", "result": "inactive"}]}
